Experimental data taken from ChEMBL document CHEMBL1157958, “Phenolic compounds from the roots of Lindera fruticosa” (J Nat Prod, 2006).

Legend:
[1] = biological target: T1, Sterol O-acyltransferase 1 (Homo sapiens) (UniProt P35610); assay: Inhibition of human ACAT1 at 0.4 mM
T1 sequence (whole entry): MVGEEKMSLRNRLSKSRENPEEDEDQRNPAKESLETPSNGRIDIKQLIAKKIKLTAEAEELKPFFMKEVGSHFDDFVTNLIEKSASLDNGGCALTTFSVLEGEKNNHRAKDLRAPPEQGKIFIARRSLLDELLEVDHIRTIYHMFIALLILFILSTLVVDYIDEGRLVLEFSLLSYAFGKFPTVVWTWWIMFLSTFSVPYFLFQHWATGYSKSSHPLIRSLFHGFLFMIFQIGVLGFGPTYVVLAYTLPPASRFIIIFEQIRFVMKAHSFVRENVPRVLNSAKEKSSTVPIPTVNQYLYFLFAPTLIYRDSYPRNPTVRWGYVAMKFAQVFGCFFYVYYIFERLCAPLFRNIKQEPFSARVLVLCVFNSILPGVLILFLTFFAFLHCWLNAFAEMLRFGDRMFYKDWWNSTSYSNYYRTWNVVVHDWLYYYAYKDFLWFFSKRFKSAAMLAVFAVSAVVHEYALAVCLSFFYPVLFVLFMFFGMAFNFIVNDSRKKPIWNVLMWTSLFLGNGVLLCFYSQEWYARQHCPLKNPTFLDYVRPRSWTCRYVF
Procedure, shortened: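 Human ACAT-1 inhibition, run by the Brecher and Chan method with slight modifications. Test concentration 0.4 mM; read-out is percent inhibition; data are mean ± standard deviation of three replicates.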

[2] = Antioxidant activity assessed as inhibition of LDL oxidation; type: functional
Procedure, shortened: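 LDL oxidation inhibition, run by a literature method with slight modifications. IC50 in µM; data are mean ± standard deviation of three replicates.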

COc1cc(O)cc(-c2ccccc2)c1
inhibition [1]: 30%
IC50 [2]: 15.5 µM

COc1c(O)ccc2oc3c(O)cc(O)cc3c(=O)c12
inhibition [1]: 7%
IC50 [2]: 25.5 µM

CC(C)(Sc1cc(C(C)(C)C)c(O)c(C(C)(C)C)c1)Sc1cc(C(C)(C)C)c(O)c(C(C)(C)C)c1 [PROBUCOL]
IC50 [2]: 4.3 µM

COc1c([C@@H](O)c2ccccc2)ccc2c1OCO2
inhibition [1]: 31%
IC50 [2]: 192 µM

COc1cc(OC)cc(-c2ccccc2)c1
inhibition [1]: 43%
IC50 [2]: 48.1 µM

O=c1c2cc(O)ccc2oc2cccc(O)c12
inhibition [1]: 31%
IC50 [2]: 386 µM

COc1cccc(O)c1C(=O)OCc1ccccc1
inhibition [1]: 46%
IC50 [2]: 478 µM

COc1c(C(=O)c2ccccc2)ccc2c1OCO2
inhibition [1]: 54%
IC50 [2]: 524 µM
